ChEMBL document CHEMBL4373718, “Germacrane Sesquiterpenoids as a New Type of Anticardiac Fibrosis Agent Targeting Transforming Growth Factor β Type I Receptor” (J Med Chem, 2019)
Calls of active or inactive are those of the source. The rule behind the calls is not given here.

What was measured:
[1] = biological target: T1, TGF-beta receptor type-1 (Rattus norvegicus) (UniProt P80204); assay: Inhibition of TGFbeta1 receptor in TGFbeta1-stimulated Sprague-Dawley rat cardiac fibroblasts assessed as reduction in fibronectin expression at 50 uM measured after 12 hrs by Western blot analysis
T1 sequence (whole entry): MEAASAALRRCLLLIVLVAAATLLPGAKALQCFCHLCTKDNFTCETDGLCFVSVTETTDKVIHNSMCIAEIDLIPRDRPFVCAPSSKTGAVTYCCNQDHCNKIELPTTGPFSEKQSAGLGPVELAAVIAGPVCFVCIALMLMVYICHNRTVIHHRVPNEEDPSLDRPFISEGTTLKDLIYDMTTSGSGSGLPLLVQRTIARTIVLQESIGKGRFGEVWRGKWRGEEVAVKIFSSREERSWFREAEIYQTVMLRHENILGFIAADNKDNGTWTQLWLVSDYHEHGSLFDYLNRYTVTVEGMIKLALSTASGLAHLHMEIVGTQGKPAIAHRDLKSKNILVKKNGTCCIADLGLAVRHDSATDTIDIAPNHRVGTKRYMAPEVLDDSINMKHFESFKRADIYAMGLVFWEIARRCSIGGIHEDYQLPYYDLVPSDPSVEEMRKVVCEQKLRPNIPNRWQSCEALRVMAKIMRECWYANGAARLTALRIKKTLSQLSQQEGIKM
In short: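 Screen in primary rat cardiac fibroblasts: compounds at 50 µM or 10 µM given with 10 ng/mL TGFβ1 for 12 h. FN measured by Western blot with GAPDH loading control and densitometry. N=3 independent experiments.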

[2] = biological target: T1, TGF-beta receptor type-1 (Rattus norvegicus); assay: Inhibition of TGFbeta1 receptor in TGFbeta1-stimulated Sprague-Dawley rat cardiac fibroblasts assessed as reduction in fibronectin expression at 10 uM measured after 12 hrs by Western blot analysis relative to control
In short: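 Primary rat cardiac fibroblasts (passages 2–4, 3×10^5 per well) treated with compound plus 10 ng/mL TGFβ1 for 12 h; tested at 2.5, 5 and 10 µM. Lysates run on 10% SDS-PAGE (30 µg protein), probed for FN, α-SMA and collagen I/III, and quantified by densitometry against GAPDH. N=3 independent experiments.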

[3] = biological target: T1, TGF-beta receptor type-1 (Rattus norvegicus); assay: Inhibition of TGFbeta1 receptor in TGFbeta1-stimulated Sprague-Dawley rat cardiac fibroblasts assessed as reduction in fibronectin expression at 2 mM measured after 12 hrs by Western blot analysis
[4] = biological target: T1, TGF-beta receptor type-1 (Rattus norvegicus); assay: Inhibition of TGFbeta1 receptor in TGFbeta1-stimulated Sprague-Dawley rat cardiac fibroblasts assessed as reduction in alpha-SMA expression at 2 mM measured after 12 hrs by Western blot analysis
[5] = biological target: T1, TGF-beta receptor type-1 (Rattus norvegicus); assay: Inhibition of TGFbeta1 receptor in TGFbeta1-stimulated Sprague-Dawley rat cardiac fibroblasts assessed as reduction in collagen 1 expression at 2 mM measured after 12 hrs by Western blot analysis
[6] = biological target: T1, TGF-beta receptor type-1 (Rattus norvegicus); assay: Inhibition of TGFbeta1 receptor in TGFbeta1-stimulated Sprague-Dawley rat cardiac fibroblasts assessed as reduction in collagen 3 expression at 2 mM measured after 12 hrs by Western blot analysis
[7] = biological target: T1, TGF-beta receptor type-1 (Rattus norvegicus); assay: Inhibition of TGFbeta1 receptor in TGFbeta1-stimulated Sprague-Dawley rat cardiac fibroblasts assessed as reduction in fibronectin expression at 20 uM measured after 12 hrs by Western blot analysis
In short: (§1)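 Primary adult male SD rat cardiac fibroblasts were used at passages 2–4, seeded at 3×10^5 per well. Cells were co-treated with compound and 10 ng/mL TGFβ1 for 12 h. Lysates (30 µg protein) were run on 10% SDS-PAGE, Western blotted for FN, α-SMA, collagen I and III, normalised to GAPDH and quantified by densitometry; N = 3 independent experiments.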

[8] = biological target: T1, TGF-beta receptor type-1 (Rattus norvegicus); assay: Inhibition of TGFbeta1 receptor in TGFbeta1-stimulated Sprague-Dawley rat cardiac fibroblasts assessed as reduction in alpha-SMA expression at 20 uM measured after 12 hrs by Western blot analysis; in short: as §1
[9] = biological target: T1, TGF-beta receptor type-1 (Rattus norvegicus); assay: Inhibition of TGFbeta1 receptor in TGFbeta1-stimulated Sprague-Dawley rat cardiac fibroblasts assessed as reduction in collagen 1 expression at 20 uM measured after 12 hrs by Western blot analysis; in short: as §1
[10] = biological target: T1, TGF-beta receptor type-1 (Rattus norvegicus); assay: Inhibition of TGFbeta1 receptor in TGFbeta1-stimulated Sprague-Dawley rat cardiac fibroblasts assessed as reduction in collagen 3 expression at 20 uM measured after 12 hrs by Western blot analysis; in short: as §1
Rattus norvegicus [11] = assay: Antifibrotic activity in abdominal aortic constriction Sprague-Dawley rat model of cardiac fibrosis assessed as decrease in heart fibronectin level at 10 mg/kg, ip administered once daily for 4 weeks measured post-last dose by immunohistochemical analysis; format: functional, organism-based
In short: (§2)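 Male SD rats (200–250 g, n = 8/group) had the suprarenal abdominal aorta tied with 4-0 silk around a 21-G probe, which was then removed; sham rats had surgery without constriction. Dosing was ip daily for 4 weeks in saline with 0.5% DMSO and 5% Kolliphor HS 15. Ventricle slices were formalin-fixed, paraffin-embedded and cut into 4 µm sections. FN and α-SMA were read by immunohistochemistry and collagen by Masson's trichrome.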

Rattus norvegicus [12] = assay: Antifibrotic activity in abdominal aortic constriction Sprague-Dawley rat model of cardiac fibrosis assessed as decrease in heart collagen level at 10 mg/kg, ip administered once daily for 4 weeks measured post-last dose by Masson's trichrome staining-based histological analysis; format: functional, organism-based; in short: as §2
Rattus norvegicus [13] = assay: Antifibrotic activity in abdominal aortic constriction Sprague-Dawley rat model of cardiac fibrosis assessed as decrease in heart alpha-SMA level at 10 mg/kg, ip administered once daily for 4 weeks measured post-last dose by immunohistochemical analysis; format: functional, organism-based; in short: as §2
Rattus norvegicus [14] = assay: Antifibrotic activity in abdominal aortic constriction Sprague-Dawley rat model of cardiac fibrosis assessed as diastolic left ventricular anterior wall thickness at 10 mg/kg, ip administered once daily for 4 weeks measured post-last dose by echocardiography (reference value: 2.48 +/- 0.42 mm); format: functional
Rattus norvegicus [15] = assay: Antifibrotic activity in abdominal aortic constriction Sprague-Dawley rat model of cardiac fibrosis assessed as systolic left ventricular anterior wall thickness at 10 mg/kg, ip administered once daily for 4 weeks measured post-last dose by echocardiography (reference value: 3.92 +/- 0.42 mm); format: functional
Rattus norvegicus [16] = assay: Antifibrotic activity in abdominal aortic constriction Sprague-Dawley rat model of cardiac fibrosis assessed as diastolic left ventricular internal diameter at 10 mg/kg, ip administered once daily for 4 weeks measured post-last dose by echocardiography (reference value: 7.60 +/- 0.63 mm); format: functional
Rattus norvegicus [17] = assay: Antifibrotic activity in abdominal aortic constriction Sprague-Dawley rat model of cardiac fibrosis assessed as systolic left ventricular internal diameter at 10 mg/kg, ip administered once daily for 4 weeks measured post-last dose by echocardiography (reference value: 3.99 +/- 0.41 mm); format: functional
Rattus norvegicus [18] = assay: Antifibrotic activity in abdominal aortic constriction Sprague-Dawley rat model of cardiac fibrosis assessed as diastolic left ventricular posterior wall thickness at 10 mg/kg, ip administered once daily for 4 weeks measured post-last dose by echocardiography (reference value: 2.33 +/- 0.31 mm); format: functional
Rattus norvegicus [19] = assay: Antifibrotic activity in abdominal aortic constriction Sprague-Dawley rat model of cardiac fibrosis assessed as systolic left ventricular posterior wall thickness at 10 mg/kg, ip administered once daily for 4 weeks measured post-last dose by echocardiography (reference value: 3.62 +/- 0.26 mm); format: functional
Rattus norvegicus [20] = assay: Antifibrotic activity in abdominal aortic constriction Sprague-Dawley rat model of cardiac fibrosis assessed as ejection fraction at 10 mg/kg, ip administered once daily for 4 weeks measured post-last dose by echocardiography (reference value: 79.59 +/- 3.13%); format: functional
Rattus norvegicus [21] = assay: Antifibrotic activity in abdominal aortic constriction Sprague-Dawley rat model of cardiac fibrosis assessed as fractional shortening at 10 mg/kg, ip administered once daily for 4 weeks measured post-last dose by echocardiography (reference value: 48.17 +/- 4.69%); format: functional

SMILES | fibronectin reduction (active/not active) [1] | fibronectin reduction verdict (active/not active) [2] | further results
C=C(C)[C@@H]1C/C=C(\C)[C@H](OC(=O)c2cccnc2Cl)CCC2=C[C@@H]1OC2=O | Active | Active | 
O=C1CCC[C@@H]2[C@H]3CCC[N+]4([O-])CCC[C@@H](CN12)[C@@H]34 (stereo partly specified) |  |  | inhibition [3]: Active; inhibition [4]: Active; inhibition [5]: Active; inhibition [6]: Active
C=C(C)[C@@H]1C/C=C(\C)[C@H](N=[N+]=[N-])CCC2=C[C@@H]1OC2=O | Active |  | 
C=C1CC[C@@H](C(=C)C)[C@@H]2C=C(CC[C@H]1F)C(=O)O2 | Active |  | 
COC(=O)C1=C(C)NC(C)=C(C(=O)OC)C1c1ccccc1[N+](=O)[O-] [NIFEDIPINE] |  |  | inhibition [7]: Active; inhibition [8]: Active; inhibition [9]: Active; inhibition [10]: Active; Activity (Rattus norvegicus [11]): Active; Activity (Rattus norvegicus [12]): Active; Activity (Rattus norvegicus [13]): Active; Activity (Rattus norvegicus [14]): 2.02 mm; Activity (Rattus norvegicus [15]): 3.23 mm; Activity (Rattus norvegicus [16]): 8.32 mm; Activity (Rattus norvegicus [17]): 4.69 mm; Activity (Rattus norvegicus [18]): 1.97 mm; Activity (Rattus norvegicus [19]): 3.19 mm; Activity (Rattus norvegicus [20]): 72.6%; Activity (Rattus norvegicus [21]): 42.79%
C=C(C)[C@@H]1C/C=C(\C)[C@@H](O)CCC2=C[C@@H]1OC2=O | Active |  | 
C=C(C)[C@@H]1C/C=C(\C)[C@H](F)CCC2=C[C@@H]1OC2=O | Active |  | 
C=C(C)[C@@H]1C/C=C(C)/C(=N\OC(=O)c2ccco2)CCC2=C[C@@H]1OC2=O | inactive | inactive | 
C=C(C)[C@@H]1C/C=C(\C)[C@H](OC(=O)c2cc(C(F)(F)F)cc(C(F)(F)F)c2)CCC2=C[C@@H]1OC2=O | Active | Active | 
C=C(C)[C@@H]1CC/C(C)=C/CCC2=C[C@@H]1OC2=O | Active |  | 
C=C(C)[C@@H]1C[C@@H](N2CCCCC2)/C(C)=C/CCC2=C[C@@H]1OC2=O | inactive | inactive | 
C=C(C)[C@@H]1CC/C(C)=C/CC[C@@H](C(=O)OC)CC1=O | inactive | inactive | 
C=C(C)[C@@H]1C/C=C(\C)[C@H](OC)CCC2=C[C@@H]1OC2=O | Active |  | 
C=C(C)[C@@H]1C/C=C(\C)[C@H](OC(C)=O)CCC2=C[C@@H]1OC2=O | Active |  | 
C=C(C)[C@@H]1C/C=C(C)/C(=N\OC(C)=O)CCC2=C[C@@H]1OC2=O | inactive | inactive | 
C=C(C)[C@@H]1C/C=C(\C)[C@H](Br)CCC2=C[C@@H]1OC2=O | Active | Active | 

SMILES | fibronectin reduction (active/not active) [1] | fibronectin reduction verdict (active/not active) [2] | further results
C=C(C)[C@@H]1C[C@@H](OCC)/C(C)=C/CCC2=C[C@@H]1OC2=O | inactive | inactive | 
C=C(C)[C@@H]1CC/C(C)=C/CC[C@@H](C(=O)OCC)CC1=O | inactive | inactive | 
C=C(C)[C@@H]1C/C=C(\C)[C@H](OC(=O)c2ccc(C(F)(F)F)cc2)CCC2=C[C@@H]1OC2=O | Active |  | 
C=C(C)[C@@H]1C/C=C(\C)[C@H](Cl)CCC2=C[C@@H]1OC2=O | Active | Active | 
C=C(C)[C@@H]1C/C=C(\C)[C@H](O)CCC2=C[C@@H]1OC2=O | Active |  | 
C=C(C)[C@@H]1C[C@@H](N2CCCC2)/C(C)=C/CCC2=C[C@@H]1OC2=O | inactive | inactive | 
C=C(C)[C@@H]1C[C@@H](N2CCOCC2)/C(C)=C/CCC2=C[C@@H]1OC2=O | inactive | inactive | 
C=C(C)[C@@H]1C/C=C(\C)[C@H](OCC)CCC2=C[C@@H]1OC2=O | Active |  | 
C=C(C)[C@@H]1C/C=C(\C)[C@H](OC(=O)c2cccs2)CCC2=C[C@@H]1OC2=O | Active |  | 
C=C(C)[C@@H]1C[C@@H](OC=O)/C(C)=C/CCC2=C[C@@H]1OC2=O | inactive | inactive | 
C=C(C)[C@@H]1C/C=C(\C)[C@H](OC(=O)c2ccc([N+](=O)[O-])cc2)CCC2=C[C@@H]1OC2=O | Active | Active | 
C=C(C)[C@@H]1C[C@@H](OC(C)C)/C(C)=C/CCC2=C[C@@H]1OC2=O | inactive | inactive | 
C=C(C)[C@@H]1CC[C@]2(C)O[C@@H]2CCC2=C[C@@H]1OC2=O | Active |  | 
C=C(C)[C@@H]1C[C@@H](OC)/C(C)=C/CCC2=C[C@@H]1OC2=O | inactive | inactive | 
C=C(C)[C@@H]1C[C@@H](O)/C(C)=C/CCC2=C[C@@H]1OC2=O | Active | Active | 
C=C(C)[C@@H]1C/C=C(\C)[C@H](O[N+](=O)[O-])CCC2=C[C@@H]1OC2=O | Active |  | 
